In PubChem BioAssay AID624315 (Broad Institute, 2012):
Values joined by “and” are separate entries in the source; they are usually repeats but may differ in a detail not shown here. Equal entries are not always repeated. Active and inactive are the calls of the source.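 How the source made its calls: active means compounds lowering cell ATP signal whose fitted IC50 is at or below twice the top valid tested dose; inconclusive means flat fit with 30 to 70% inhibition, or poor fit; inactive means the rest.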

Tested on: SK-MEL-5 melanoma viability, CellTiter-Glo ATP, 24 h
Assay: SK-MEL-5 parental cell viability reduction, dose response, orthogonal assay for MITF inhibitor project, CellTiter-Glo luminescence, dry powder samples, set 3 (AID 624315)
Details: not given
In short: (§1)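 System: SK-MEL-5 human melanoma cells, parental non-reporter line; medium: phenol red-free medium; dosing: multiple compound concentrations delivered by pin transfer; incubation: 24 h treatment at 37 °C, 5 min RT before reading; detection: CellTiter-Glo luminescence measuring cellular ATP content; read-out basis: viability from ATP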
`COc1ccc(C2=C(NC(=O)c3ccc(Cl)cc3)C(=O)c3ccccc3C2=O)cc1` gave an IC50 of 34.6 µM. Molecule `CCN1CCN(C2=C(Nc3ccccc3)C(=O)c3ccccc3C2=O)CC1` has an IC50 of 28.1 µM. With `CN1CCN(C2=C(NS(=O)(=O)c3ccc(Br)s3)C(=O)c3ccccc3C2=O)CC1` the IC50 was 30 µM. `O=C(NC1=C(Cl)C(=O)c2ccccc2C1=O)c1ccccc1` showed an IC50 of 9.1 µM. `COC1=C(NS(=O)(=O)c2ccccc2)C(=O)c2ccccc2C1=O` showed an IC50 of 21.7 µM. In the case of `C=CCNC1=C(Cl)C(=O)c2ccccc2C1=O`, the IC50 is reported as 9.72 µM and 12.1 µM. With `COc1ccc(C(=O)NC2=C(c3ccc(OC(F)(F)F)cc3)C(=O)c3ccccc3C2=O)cc1` the IC50 was > 70 µM (inactive). Work on `O=C(NC1=C(N2CCOCC2)C(=O)c2ccccc2C1=O)c1ccc(Br)cc1` yielded an IC50 of 32 µM. `C=CCNC1=C(N(C)C(C)=O)C(=O)c2ccccc2C1=O` gave an IC50 of 0.79 µM. With `CN1CCN(C2=C(NS(=O)(=O)c3ccc(Br)cc3)C(=O)c3ccccc3C2=O)CC1` the IC50 was > 70 µM (inactive). For `O=C1C(Nc2ccccc2)=C(N2CCOCC2)C(=O)c2ccccc21`, the IC50 was 27 µM. In the case of `O=C1C(Nc2ccccc2)=C(N2CCCCC2)C(=O)c2ccccc21`, the IC50 is reported as 18.1 µM. `CC(=O)NC1=C(c2ccc3c(c2)oc2ccccc23)C(=O)c2ccccc2C1=O` gave an IC50 of 25.3 µM. `COc1ccc(C2=C(NC(=O)c3ccccc3Cl)C(=O)c3ccccc3C2=O)cc1` showed an IC50 of 17.6 µM. `CCN1CCN(C2=C(NC(=O)c3ccccc3)C(=O)c3ccccc3C2=O)CC1` gave an IC50 of 8.63 µM. In the case of `CN1CCN(C2=C(NS(=O)(=O)c3ccccc3)C(=O)c3ccccc3C2=O)CC1`, the IC50 is reported as 18.2 µM. In the case of `CN1CCN(C2=C(Nc3ccccc3)C(=O)c3ccccc3C2=O)CC1`, the IC50 is reported as 23.4 µM. In the case of `CCN(CC)CCCNC1=C(Nc2ccccc2)C(=O)c2ccccc2C1=O`, the IC50 is reported as 34 µM. In the case of `CC(=O)N(C)C1=C(N2CCCCC2)C(=O)c2ccccc2C1=O`, the IC50 is reported as 4.42 µM. With `O=C(NC1=C(c2ccc(Oc3ccccc3)cc2)C(=O)c2ccccc2C1=O)c1ccccc1` the IC50 was > 70 µM (inactive). `CCN1CCN(C2=C(N(C)C(C)=O)C(=O)c3ccccc3C2=O)CC1` gave an IC50 of 6.41 µM. In the case of `O=C1C(Nc2ccccc2)=C(NS(=O)(=O)c2ccccc2[N+](=O)[O-])C(=O)c2ccccc21`, the IC50 is reported as > 70 µM (inactive). In the case of `CN1CCN(C2=C(NS(=O)(=O)c3cccs3)C(=O)c3ccccc3C2=O)CC1`, the IC50 is reported as > 70 µM (inactive). In the case of `CCN1CCN(C2=C(NC(=O)c3ccc(Br)cc3)C(=O)c3ccccc3C2=O)CC1`, the IC50 is reported as 8.82 µM. In the case of `COc1ccc(C2=C(NC(=O)c3ccccc3OC)C(=O)c3ccccc3C2=O)cc1`, the IC50 is reported as > 70 µM (inactive). Work on `CC(=O)NC1=C(c2ccc(Cl)cc2)C(=O)c2ccccc2C1=O` yielded an IC50 of 13.4 µM. With `CC(=O)NC1=C(c2ccccc2)C(=O)c2ccccc2C1=O` the IC50 was 18.3 µM. With `CC1CCN(CC(CS(=O)(=O)c2ccc([N+](=O)[O-])cc2)N2CCC(C)CC2)CC1` (stereo not drawn) the IC50 was > 70 µM (inactive). In the case of `COc1ccc(C2=C(NC(=O)c3cccc(OC)c3)C(=O)c3ccccc3C2=O)cc1`, the IC50 is reported as 29 µM. `Cc1ccc(C(=O)NC2=C(c3ccccc3)C(=O)c3ccccc3C2=O)o1` showed an IC50 of 23.6 µM. In the case of `C=C1C(=O)OC2C1CC/C(C)=C\CCC1(C)OC21` (stereo not drawn), the IC50 is reported as > 47 µM (inactive). For `C[C@@H](NC1=C(Nc2ccccc2)C(=O)c2ccccc2C1=O)c1ccccc1`, the IC50 was > 70 µM (inactive). With `O=C1C(NS(=O)(=O)c2cccs2)=C(N2CCCCC2)C(=O)c2ccccc21` the IC50 was > 70 µM (inactive). `CC(=O)N(C)C1=C(N2CCOCC2)C(=O)c2ccccc2C1=O` showed an IC50 of 10.1 µM. With `CC(=O)N(C)C1=C(N2CCN(C)CC2)C(=O)c2ccccc2C1=O` the IC50 was 4.63 µM. With `O=C(NC1=C(c2ccccc2)C(=O)c2ccccc2C1=O)c1ccc(Br)cc1` the IC50 was > 70 µM (inactive). With `COc1ccc(C2=C(NC(=O)c3ccc(OC)cc3-c3cccc(OC)c3)C(=O)c3ccccc3C2=O)cc1` the IC50 was > 70 µM (inactive). For `C=CCNC1=C(N2CCOCC2)C(=O)c2ccccc2C1=O`, the IC50 was 11 µM. With `C=CCNC1=C(N2CCN(CC)CC2)C(=O)c2ccccc2C1=O` the IC50 was 17.9 µM. With `CCN(CC)CCCNC1=C(N(C)C(C)=O)C(=O)c2ccccc2C1=O` the IC50 was 5.52 µM. Work on `CN1CCN(C2=C(NC(=O)c3ccc(Br)cc3)C(=O)c3ccccc3C2=O)CC1` yielded an IC50 of 6.69 µM. For `O=C1C(NS(=O)(=O)c2ccc(Br)cc2)=C(c2ccccc2)C(=O)c2ccccc21`, the IC50 was > 70 µM (inactive). Molecule `O=C(NC1=C(N2CCSCC2)C(=O)c2ccccc2C1=O)c1ccccc1` has an IC50 of 29.9 µM. In the case of `C=CCNC1=C(NCCN(CC)CC)C(=O)c2ccccc2C1=O`, the IC50 is reported as 14 µM. `COc1ccc(C2=C(NC(C)=O)C(=O)c3ccccc3C2=O)cc1` gave an IC50 of 13.9 µM. `O=C1C(NS(=O)(=O)c2ccc(Br)cc2)=C(N2CCOCC2)C(=O)c2ccccc21` gave an IC50 of 35.4 µM. Work on `O=C1C=C(Nc2ccccc2)C(=O)c2ccccc21` yielded an IC50 of 5.05 µM. In the case of `O=C1C(NS(=O)(=O)c2ccc(Br)cc2)=C(c2ccc(OC(F)(F)F)cc2)C(=O)c2ccccc21`, the IC50 is reported as > 70 µM (inactive). `O=C(NC1=C(N2CCOCC2)C(=O)c2ccccc2C1=O)c1ccccc1` showed an IC50 of 20.1 µM. `O=C(NC1=C(c2ccccc2)C(=O)c2ccccc2C1=O)c1ccco1` showed an IC50 of 25.7 µM. For `O=C(NC1=C(N2CCN(c3ccccc3)CC2)C(=O)c2ccccc2C1=O)c1ccccc1`, the IC50 was > 70 µM (inactive). For `COc1ccc(C2=C(NC(=O)c3ccc4ccccc4c3)C(=O)c3ccccc3C2=O)cc1`, the IC50 was > 70 µM (inactive). `C=CCNC1=C(N2CCN(C)CC2)C(=O)c2ccccc2C1=O` showed an IC50 of 25.3 µM. In the case of `C=CCNC1=C(NCCCN(CC)CC)C(=O)c2ccccc2C1=O`, the IC50 is reported as 15.6 µM. For `COc1cccc(C2=C(NC(=O)c3ccccc3)C(=O)c3ccccc3C2=O)c1`, the IC50 was 22.5 µM. `Cc1nc2ccccc2n1/N=C/c1ccc([N+](=O)[O-])s1` gave an IC50 of 20.1 µM. For `C=CCNC1=C(NS(=O)(=O)c2ccc(Br)cc2)C(=O)c2ccccc2C1=O`, the IC50 was 29.9 µM. For `O=C(NC1=C(c2ccc(OC(F)(F)F)cc2)C(=O)c2ccccc2C1=O)c1ccc(Br)cc1`, the IC50 was > 70 µM (inactive). In the case of `O=C(NC1=C(c2ccccc2)C(=O)c2ccccc2C1=O)c1ccccc1`, the IC50 is reported as 26.1 µM. In the case of `O=C1C(Nc2ccccc2)=C(N2CCN(c3ccccc3)CC2)C(=O)c2ccccc21`, the IC50 is reported as > 70 µM (inactive). With `C=CCNC1=C(N2CCSCC2)C(=O)c2ccccc2C1=O` the IC50 was 10.9 µM. `C=CCNC1=C(N2CCCCC2)C(=O)c2ccccc2C1=O` showed an IC50 of 5.3 µM. With `O=C1C(NS(=O)(=O)c2ccc(Br)s2)=C(N2CCSCC2)C(=O)c2ccccc21` the IC50 was > 70 µM (inactive). In the case of `COc1ccc(S(=O)(=O)N(C(C)=O)c2ccc(OC(C)=O)c3ccccc23)cc1[N+](=O)[O-]`, the IC50 is reported as 31.6 µM. Work on `NC1=C(NC(=O)c2ccccc2)C(=O)c2ccccc2C1=O` yielded an IC50 of 19.8 µM. Work on `CN1CCN(C2=C(NC(=O)c3ccccc3)C(=O)c3ccccc3C2=O)CC1` yielded an IC50 of 9.27 µM. Work on `CCN1c2ccccc2NC2N=C(OC)C(c3ccccc3)C21` (stereo not drawn) yielded an IC50 of 23.9 µM. Molecule `COc1cccc(-c2cc(C(=O)NC3=C(Cl)C(=O)c4ccccc4C3=O)ccc2OC)c1` has an IC50 of 34 µM. Work on `COc1ccc(C2=C(NC(=O)c3cccc(Cl)c3)C(=O)c3ccccc3C2=O)cc1` yielded an IC50 of 27.7 µM. For `NC1=CC(=O)c2ccccc2C1=O`, the IC50 was 12.4 µM. In the case of `CC(=O)NC1=C(c2cccc(Cl)c2)C(=O)c2ccccc2C1=O`, the IC50 is reported as 14 µM. With `COc1ccc(C(=O)NC2=C(c3ccc(OC)cc3)C(=O)c3ccccc3C2=O)cc1` the IC50 was 15.6 µM.

Tested on: not listed separately
Assay: as above
Details: SK-MEL-5 melanoma viability, CellTiter-Glo ATP, 24 h; at 35 µM (top of the series)
In short: as §1
In the case of `C=CCNC1=C(NCC=C)C(=O)c2ccccc2C1=O`, the activity change, negative = inhibition is reported as -5.12% (inactive).
